From ChEMBL document CHEMBL1649236, “The structure of the dizinc subclass B2 metallo-beta-lactamase CphA reveals that the second inhibitory zinc ion binds in the histidine site” (Antimicrob Agents Chemother, 2009)

Legend:
[1] = system: Aeromonas hydrophila; assay: Ratio of Kcat to Km for Aeromonas hydrophila metallo-betalactamase CphA N233A mutant expressed in Escherichia coli BL21(DE3) by spectrophotometric analysis in presence of < 0.4 uM zinc ions
How it was run: (§1)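 Steady-state kinetics (kcat, Km, kcat/Km) at 30°C in 15 mM cacodylate pH 6.5, no added Zn2+ (free [Zn2+] < 0.4 µM), enzyme as the mono-zinc form (one Zn per molecule). Substrates imipenem, nitrocefin and CENTA. N233A mutant from E. coli BL21 (DE3) pLysS Star, purified to homogeneity, mass checked by ESI-MS. Standard errors below 10%.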

[2] = system: Aeromonas hydrophila; assay: Activity of Aeromonas hydrophila metallo-betalactamase CphA N233A mutant expressed in Escherichia coli BL21(DE3) by spectrophotometric analysis in presence of < 0.4 uM zinc ions; how it was run: as §1

Structure (SMILES)	kcat/Km [1] [M⁻¹ s⁻¹]	Km [2] [µM]	kcat [2] [s⁻¹]
C[C@@H](O)[C@H]1C(=O)N2C(C(=O)O)=C(SCCNC=N)C[C@H]12	700000	> 1000	> 700
O=C(Cc1cccs1)N[C@@H]1C(=O)N2C(C(=O)O)=C(/C=C/c3ccc([N+](=O)[O-])cc3[N+](=O)[O-])CS[C@H]12	520	55	0.03
O=C(Cc1cccs1)N[C@@H]1C(=O)N2C(C(=O)O)=C(CSc3ccc([N+](=O)[O-])c(C(=O)O)c3)CS[C@H]12	250	14	0.0035
